What was measured:
Type in all cases: functional
[1] = tested on: Enterococcus sp.; assay: Antibacterial activity against Enterococcus sp. J 14365/08 after 24 hrs by microbroth dilution method; conditions: J 14365/08, 24 h
Procedure, shortened: (§1)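 Microbroth dilution modified per M07-A07 in Mueller-Hinton broth, pH 7.4 (±0.2). Inoculum in sterile water adjusted to 0.5 McFarland. MIC taken as growth reduction of at least 90% (IC90) versus control, read visually and at 540 nm after 24 and 48 h incubation in the dark.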

[2] = tested on: Escherichia coli; assay: Antibacterial activity against Escherichia coli CCM 4517 after 24 hrs by microbroth dilution method; conditions: CCM 4517, 24 h; procedure, shortened: as §1
[3] = tested on: Pichia kudriavzevii; assay: Antifungal activity against Candida krusei E28 after 24 hrs by microbroth dilution method; conditions: E28, 24 h
[4] = tested on: Nakaseomyces glabratus; assay: Antifungal activity against Candida glabrata 20/I after 24 hrs by microbroth dilution method
[5] = tested on: Escherichia coli; assay: Antibacterial activity against Escherichia coli CCM 4517 after 48 hrs by microbroth dilution method; conditions: CCM 4517, 48 h; procedure, shortened: as §1
[6] = tested on: Pichia kudriavzevii; assay: Antifungal activity against Candida krusei E28 after 48 hrs by microbroth dilution method; conditions: E28, 48 h
[7] = tested on: Staphylococcus aureus; assay: Antibacterial activity against Staphylococcus aureus CCM 4516/08 after 24 hrs by microbroth dilution method; conditions: CCM 4516/08, 24 h; procedure, shortened: as §1
[8] = tested on: Trichophyton mentagrophytes; assay: Antifungal activity against Trichophyton mentagrophytes 445 after 120 hrs by microbroth dilution method; conditions: Trichophyton mentagrophytes, 445, 120 h
[9] = tested on: Staphylococcus epidermidis; assay: Antibacterial activity against Staphylococcus epidermidis H 6966/08 after 24 hrs by microbroth dilution method; conditions: H 6966/08, 24 h; procedure, shortened: as §1
[10] = tested on: Klebsiella pneumoniae; assay: Antibacterial activity against Klebsiella pneumoniae D 11750/08 after 48 hrs by microbroth dilution method; conditions: D 11750/08, 48 h; procedure, shortened: as §1
[11] = tested on: Staphylococcus epidermidis; assay: Antibacterial activity against Staphylococcus epidermidis H 6966/08 after 48 hrs by microbroth dilution method; conditions: H 6966/08, 48 h; procedure, shortened: as §1
[12] = tested on: Staphylococcus aureus; assay: Antibacterial activity against methicillin-resistant Staphylococcus aureus H 5996/08 after 48 hrs by microbroth dilution method; conditions: H 5996/08, 48 h
Procedure, shortened: (§2)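 Microdilution broth method modified after M07-A07 in Mueller-Hinton broth adjusted to pH 7.4 (±0.2). Inoculum prepared in sterile water to 0.5 McFarland (1.5 × 10^8 CFU/mL). MIC taken as growth reduction versus control (IC95 per table header), read visually and spectrophotometrically at 540 nm after 24 and 48 h incubation in the dark.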

[13] = tested on: Candida albicans; assay: Antifungal activity against Candida albicans ATCC 44859 after 24 hrs by microbroth dilution method; conditions: ATCC 44859, 24 h
[14] = tested on: Candida tropicalis; assay: Antifungal activity against Candida tropicalis 156 after 24 hrs by microbroth dilution method; conditions: Candida tropicalis, 156, 24 h
[15] = tested on: Staphylococcus aureus; assay: Antibacterial activity against Staphylococcus aureus CCM 4516/08 after 48 hrs by microbroth dilution method; conditions: CCM 4516/08, 48 h; procedure, shortened: as §2
[16] = tested on: Trichosporon asahii; assay: Antifungal activity against Trichosporon asahii 1188 after 24 hrs by microbroth dilution method; conditions: Trichosporon asahii, 1188, 24 h
[17] = tested on: Staphylococcus aureus; assay: Antibacterial activity against methicillin-resistant Staphylococcus aureus H 5996/08 after 24 hrs by microbroth dilution method; conditions: H 5996/08, 24 h; procedure, shortened: as §2
[18] = tested on: Enterococcus sp.; assay: Antibacterial activity against Enterococcus sp. J 14365/08 after 48 hrs by microbroth dilution method; conditions: J 14365/08, 48 h; procedure, shortened: as §1
[19] = tested on: Klebsiella pneumoniae; assay: Antibacterial activity against ESBL-positive Klebsiella pneumoniae J 14368/08 after 48 hrs by microbroth dilution method; conditions: J 14368/08, 48 h; procedure, shortened: as §1
[20] = tested on: Trichophyton mentagrophytes; assay: Antifungal activity against Trichophyton mentagrophytes 445 after 72 hrs by microbroth dilution method; conditions: Trichophyton mentagrophytes, 445, 72 h
[21] = tested on: Trichosporon asahii; assay: Antifungal activity against Trichosporon asahii 1188 after 48 hrs by microbroth dilution method; conditions: Trichosporon asahii, 1188, 48 h
[22] = tested on: Candida albicans; assay: Antifungal activity against Candida albicans ATCC 44859 after 48 hrs by microbroth dilution method; conditions: ATCC 44859, 48 h
[23] = tested on: Klebsiella pneumoniae; assay: Antibacterial activity against ESBL-positive Klebsiella pneumoniae J 14368/08 after 24 hrs by microbroth dilution method; conditions: J 14368/08, 24 h; procedure, shortened: as §1
[24] = tested on: Klebsiella pneumoniae; assay: Antibacterial activity against Klebsiella pneumoniae D 11750/08 after 24 hrs by microbroth dilution method; conditions: D 11750/08, 24 h; procedure, shortened: as §1
[25] = tested on: Lichtheimia corymbifera; assay: Antifungal activity against Absidia corymbifera 272 after 24 hrs by microbroth dilution method; conditions: Lichtheimia corymbifera, 272, 24 h
[26] = tested on: Candida tropicalis; assay: Antifungal activity against Candida tropicalis 156 after 48 hrs by microbroth dilution method; conditions: Candida tropicalis, 156, 48 h
[27] = tested on: Lichtheimia corymbifera; assay: Antifungal activity against Absidia corymbifera 272 after 48 hrs by microbroth dilution method; conditions: Lichtheimia corymbifera, 272, 48 h
[28] = tested on: Nakaseomyces glabratus; assay: Antifungal activity against Candida glabrata 20/I after 48 hrs by microbroth dilution method

Measured: MIC

O=C(NCc1ccccc1)Oc1ccc(Cl)cc1C(=O)Nc1ccc(F)cc1
125 µM: [4] | [16]
31.2 µM: [12]
> 250 µM: [6] | [14] | [21] | [22] | [26] | [27] | [28]
250 µM: [3] | [8] | [13] | [20] | [25]
15.6 µM: [7] | [9] | [11] | [15] | [17]
> 500 µM: all other assays above

O=C(NCCc1ccccc1)Oc1ccc(Cl)cc1C(=O)Nc1ccc(Br)cc1
≤ 0.49 µM: [7] | [9]
> 125 µM: [3] | [6] | [13] | [14] | [22] | [26]
125 µM: [4] | [25] | [27] | [28]
3.9 µM: [8] | [20]
62.5 µM: [16] | [21]
1.95 µM: [12] | [15]
0.98 µM: [11] | [17]
> 500 µM: all other assays above

O=C(NC12CC3CC(CC(C3)C1)C2)Oc1ccc(Cl)cc1C(=O)Nc1ccc(Br)cc1
3.9 µM: [12]
125 µM: [19]
31.2 µM: [23]
0.98 µM: [7] | [9]
1.95 µM: [11] | [15] | [17]
> 250 µM: [2] | [5] | [10] | [24]
7.81 µM: [8] | [20]
> 500 µM: [1] | [18]
> 125 µM: all other assays above

— ChEMBL document CHEMBL3763086, “Salicylanilide N-monosubstituted carbamates: Synthesis and in vitro antimicrobial activity” (2016)
